Assay results from ChEMBL document CHEMBL2069177, “A prospective cross-screening study on G-protein-coupled receptors: lessons learned in virtual compound library design” (J Med Chem, 2012).

How the values were obtained:
Adenosine receptor A2a = Adenosine receptor A2a (Homo sapiens, UniProt P29274); test: Displacement of [3H]ZM241385 from human AA2AR expressed in HEK293T cells after 2 hrs by liquid scintillation counter; assay type: cell-based, HEK-293T
Method in brief: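 Membranes of HEK293T cells stably expressing AA2AR (40 µg protein) incubated with 1.7 nM (final) [3H]ZM241385 in 50 mM Tris·HCl pH 7.4, 2 h at 25 °C with shaking. Nonspecific binding defined with 100 µM CGS21680. Filtered over GF/B, washed three times with ice-cold buffer. Compounds giving ≥50% inhibition at 10 µM went to concentration-response curves. pKi values, n=3 in duplicate.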

[1] = biological target: Beta-2 adrenergic receptor (Homo sapiens, UniProt P07550); test: Displacement of [3H]dihydroalprenolol from human ADRB2 expressed in HEK293T cells after 1 hr by liquid scintillation counter; assay type: cell-based, HEK-293T
Method in brief: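 HEK293T cells transiently transfected with ADRB2 using PEI, harvested 48 h later for membranes. Membranes incubated at room temperature for 1 h with 1 nM [3H]-dihydroalprenolol in HEPES pH 7.4 with CaCl2, MgCl2, NaCl and 0.5% BSA. Filtered on GF/C presoaked in PEI, washed with ice-cold buffer plus 500 mM NaCl. Compounds giving ≥50% inhibition at 10 µM went to concentration-response curves. Ki by nonlinear regression, n=3 in triplicate.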

[2] = biological target: Sphingosine 1-phosphate receptor 1 (Homo sapiens, UniProt P21453); test: Induction of beta-arrestin2 recruitment to human S1PR1 expressed in CHOK1 cells after 2 hrs by beta-galactosidase assay; assay type: cell-based, CHO-K1
Method in brief: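 PathHunter enzyme-fragment-complementation CHO-K1 S1PR1 β-arrestin cells seeded at 10,000/well in OPTI-MEM and held overnight at 37 °C. Compound added for 2 h at 37 °C, then 1 h at room temperature. Lysed with detection reagent and read by chemiluminescence after 2 h dark. Recruitment referenced to AUY954 (1 µM). Hits with ≥30% recruitment went to dose-response. pEC50, n=1 in triplicate.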

Sphingosine 1-phosphate receptor 1, sequence (P21453 whole entry, the tested form may be a part): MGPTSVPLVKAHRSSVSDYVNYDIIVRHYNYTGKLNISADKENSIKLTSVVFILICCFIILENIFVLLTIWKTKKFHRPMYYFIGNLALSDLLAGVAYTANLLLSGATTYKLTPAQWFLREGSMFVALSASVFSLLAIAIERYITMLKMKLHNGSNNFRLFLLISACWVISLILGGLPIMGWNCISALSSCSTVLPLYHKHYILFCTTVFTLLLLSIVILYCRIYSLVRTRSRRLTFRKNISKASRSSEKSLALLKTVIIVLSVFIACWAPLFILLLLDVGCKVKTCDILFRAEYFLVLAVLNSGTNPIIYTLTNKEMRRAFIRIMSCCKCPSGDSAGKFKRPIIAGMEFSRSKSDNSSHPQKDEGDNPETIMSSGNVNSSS
Beta-2 adrenergic receptor, sequence (P07550 whole entry): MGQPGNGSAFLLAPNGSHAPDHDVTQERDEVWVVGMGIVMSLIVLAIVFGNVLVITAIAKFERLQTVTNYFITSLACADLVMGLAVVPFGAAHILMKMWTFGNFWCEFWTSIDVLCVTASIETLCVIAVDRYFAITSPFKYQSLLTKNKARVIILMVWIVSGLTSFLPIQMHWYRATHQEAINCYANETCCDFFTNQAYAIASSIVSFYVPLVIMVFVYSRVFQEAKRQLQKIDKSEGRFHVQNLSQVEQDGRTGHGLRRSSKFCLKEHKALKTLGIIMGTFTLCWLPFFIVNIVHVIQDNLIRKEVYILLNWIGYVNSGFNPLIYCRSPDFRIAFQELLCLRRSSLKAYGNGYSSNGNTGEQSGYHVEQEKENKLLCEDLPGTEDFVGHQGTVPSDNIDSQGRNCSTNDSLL
Adenosine receptor A2a, sequence (P29274 whole entry): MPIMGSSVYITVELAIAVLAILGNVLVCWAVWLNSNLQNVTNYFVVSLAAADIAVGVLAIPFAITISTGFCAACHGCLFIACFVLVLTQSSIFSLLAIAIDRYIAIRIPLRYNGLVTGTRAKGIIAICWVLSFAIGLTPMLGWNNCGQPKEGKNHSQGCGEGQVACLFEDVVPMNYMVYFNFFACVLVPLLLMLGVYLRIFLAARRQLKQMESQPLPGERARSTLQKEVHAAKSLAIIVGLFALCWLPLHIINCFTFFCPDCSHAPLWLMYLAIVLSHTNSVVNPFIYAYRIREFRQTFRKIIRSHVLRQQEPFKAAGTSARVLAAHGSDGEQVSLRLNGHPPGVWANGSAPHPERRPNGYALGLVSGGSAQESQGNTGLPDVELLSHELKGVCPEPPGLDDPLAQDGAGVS

Row | Compound | Ki (Adenosine receptor A2a) | also measured
1 | COc1cc(/C=N/Nc2ncnc3sc4c(c23)CCCC4)ccc1O | 5.01 µM | –
2 | Cc1ccc(C(C)C)c(OCC(O)CN2CCN(CCO)CC2)c1 (configuration not stated) | – | Ki [1]: 39.8 µM
3 | CC(=O)c1c(CSc2ccccc2)oc2ccc(O)c(CN(C)C)c12 | – | Ki [1]: 39.8 µM
4 | O=C1Cc2ccccc2Sc2c(OCCN3CCCCC3)cccc21 | – | Ki [1]: 794 µM
5 | Cc1ccc(C)c(OCC(O)CNC2CCCC2)c1 (configuration not stated) | – | Ki [1]: 2 µM
6 | Cc1n[nH]c(C)c1S(=O)(=O)N1CCC(C(=O)Nc2nc3c(C)cccc3s2)CC1 | 1 µM | –
7 | N/C(=N\C(=O)CN1C(=O)C2CCCCC2C1=O)Nc1nc2ccccc2s1 (configuration not stated) | 5.01 µM | –
8 | Cc1ccc2[nH]c3nc(SCC(=O)Nc4ncc(C)s4)nnc3c2c1 | 3.98 µM | –
9 | Cc1nc2[nH]c3ccccc3n2c(=O)c1CCOC(=O)C1CCCCC1 | 2.51 µM | –
10 | O=C1c2ccccc2C(=O)c2cc(OCC(O)CN3CCCCC3)ccc21 (configuration not stated) | 5.01 µM | –
11 | Cc1ccc(C(C)C)c(OCC(O)CN2CCCCC2)c1 (configuration not stated) | – | Ki [1]: 0.794 µM
12 | Cc1nc2ccc(O)c(CN(C)C)c2[nH]1 | – | Ki [1]: 25.1 µM
13 | O=C(Nc1nc2ccc(-c3nc4ccccc4[nH]3)cc2s1)C1CCCCC1 | – | EC50 [2]: 20 µM
14 | CC(=O)N1CCc2cc(Br)cc(S(=O)(=O)N3CCC(O)(c4cccc(C(F)(F)F)c4)CC3)c21 | – | EC50 [2]: 31.6 µM
15 | Cc1ccc(S(=O)(=O)Nc2nc3n(n2)C(c2ccccc2)C=C(c2ccccc2)N3)cc1 (configuration not stated) | – | EC50 [2]: 50.1 µM
16 | CCCc1nn(C)c2c(=O)[nH]c(-c3cc(S(=O)(=O)N4CCN(C)CC4)ccc3OCC)nc12 [SILDENAFIL] | 0.2 µM | –

Second part, led by results:

Row | Ki (Adenosine receptor A2a) | Compound | also measured
17 | 3.98 µM | N=C(NC(=O)C(Cc1ccccc1)N1C(=O)c2ccccc2C1=O)Nc1nc2ccccc2o1 (configuration not stated) | –
18 | 1 µM | N#CCSc1nc2cc(C(=O)N3CCC(C(N)=O)CC3)ccc2c2nc3ccccc3n12 | –
19 | 5.01 µM | O=C(CCN1C(=O)c2ccccc2C1=O)Nc1nc2ccccc2s1 | –
20 | 0.631 µM | Cc1cc(NC(=O)CSc2nc3ccccc3c3nc4ccccc4n23)n[nH]1 | –
21 | 1.26 µM | CCOC(=O)c1nc[nH]c1/N=N/c1c(O)ccc2ccccc12 | –
22 | 1.58 µM | Nc1ccc(C(=O)Nc2ccc(O)c(-c3nc4ccccc4[nH]3)c2)cc1 | –
23 | 1.58 µM | Cc1cccc2sc(NC(=O)CNS(=O)(=O)c3cccs3)nc12 | –
24 | 6.31 µM | CC1=C(C(=O)Nc2nc3ccccc3s2)C(c2ccco2)C(C#N)=C(SCC(N)=O)N1 (configuration not stated) | –
25 | 2.51 µM | CC1CCN(C(=O)c2ccc3c(=O)[nH]c4c(-c5ccccc5)nnn4c3c2)CC1 | –
26 | 0.631 µM | COCC1=CC(O)N=C(Nc2nc(C)c3ccccc3n2)N1 (configuration not stated) | –
27 | 5.01 µM | N#C/C(=N\Nc1ccc(S(N)(=O)=O)cc1)c1nc2ccccc2[nH]1 | –
